Assay results as given in ChEMBL document CHEMBL1126555, “6-Substituted benzimidazoles as new nonpeptide angiotensin II receptor antagonists: synthesis, biological activity, and structure-activity relationships” (J Med Chem, 1993).

Columns and labels:
[1] = target: T1, Type-1 angiotensin II receptor B (Rattus norvegicus, UniProt P29089); assay: Inhibition of specific binding of [125I]angiotensin-II to angiotensin 1 receptor in rat lung membrane preparation; format: cell membranes
T1 sequence (P29089 whole entry): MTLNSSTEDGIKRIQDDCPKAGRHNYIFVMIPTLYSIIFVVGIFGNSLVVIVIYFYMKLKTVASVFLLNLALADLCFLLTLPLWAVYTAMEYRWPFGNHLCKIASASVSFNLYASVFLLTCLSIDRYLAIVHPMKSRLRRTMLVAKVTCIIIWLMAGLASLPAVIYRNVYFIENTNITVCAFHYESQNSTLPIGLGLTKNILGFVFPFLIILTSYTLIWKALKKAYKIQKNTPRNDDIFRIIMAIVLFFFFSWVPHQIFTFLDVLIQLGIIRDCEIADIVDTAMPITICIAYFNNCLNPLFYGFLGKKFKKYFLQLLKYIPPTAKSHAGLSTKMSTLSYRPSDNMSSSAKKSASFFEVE
Procedure, shortened: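 Membranes from lungs of male Wistar rats (Chbb:THOM, 200–220 g), homogenized in Tris buffer pH 7.20 and spun at 1000g, then twice at 48 000g. DMSO ≤1%. Nonspecific binding defined with 1 μM AII. Filtration, gamma counting. IC50 from nonlinear fit; Ki by Cheng–Prusoff.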

[2] = system: Rattus norvegicus; assay: Maximum fall in mean arterial blood pressure (MABP) at 1 mg/kg po bid after 4 days of treatment in conscious chronically-instrumented renovascular hypertensive rats; format: functional
Procedure, shortened: (§1)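 Male Chbb:THOM rats (140–150 g) made renovascular hypertensive by a silver clip (internal diameter 0.20 mm) on the left renal artery under pentobarbitone-sodium (50 mg/kg ip). Chronic-use pressure transmitter implanted. Conscious animals dosed orally twice daily for 4 days. Mean arterial pressure and heart rate recorded continuously at 1-h intervals over 96 h, given as mean ± SE.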

[3] = system: Rattus norvegicus; assay: Fall in mean arterial blood pressure (MABP) at 1 mg/kg po bid for 4 days after first treatment in conscious chronically-instrumented renovascular hypertensive rats; format: functional; procedure, shortened: as §1
[4] = system: Rattus norvegicus; assay: Tested for percent inhibition of AII pressor response 2 hr after i.v. administration of 0.3 mg/Kg in rats; format: functional; details: iv

IC50 [1] [µM]	SMILES	further results
0.003	CCCc1nc2ccc(-c3nc4ccccc4n3C)cc2n1Cc1ccc(-c2ccccc2C(=O)O)cc1	
0.033	CCCCc1nc2ccc(N(C)S(=O)(=O)CCC)cc2n1Cc1ccc(-c2ccccc2C(=O)O)cc1	
0.48	CCCCc1nc2cccc(C)c2n1Cc1ccc(-c2ccccc2C(=O)O)cc1	
0.003	CCCc1nc2c(C)cc(-c3nc4ccccc4n3C)cc2n1Cc1ccc(-c2ccccc2C(=O)O)cc1	MABP [2]: 68 mmHg; MABP [3]: 42 mmHg
0.021	CCCCc1nc2ccc(NC(=O)NC3CCCCC3)cc2n1Cc1ccc(-c2ccccc2-c2nn[nH]n2)cc1	
1.2	CCCCc1nc2c(C)cccc2n1Cc1ccc(-c2ccccc2C(=O)O)cc1	
0.086	CCCCC(=O)Nc1ccc2nc(CCCC)n(Cc3ccc(-c4ccccc4C(=O)O)cc3)c2c1	
0.081	CCCCc1nc2ccc(N3CCCCC3=O)cc2n1Cc1ccc(-c2ccccc2C(=O)O)cc1	
0.003	CCCc1nc2c(C)cc(-c3cn4ccccc4n3)cc2n1Cc1ccc(-c2ccccc2-c2nnn[nH]2)cc1	
0.005	CCCc1nc2ccc(-c3nc4ccccc4n3C)cc2n1Cc1ccc(-c2ccccc2-c2nn[nH]n2)cc1	
0.39	CCCCCNc1ccc2nc(CCCC)n(Cc3ccc(-c4ccccc4C(=O)O)cc3)c2c1	
0.013	CCCc1nc2c(C)cc(-c3nc4ccccc4n3C)cc2n1Cc1ccc(-c2ccccc2-c2nnn[nH]2)cc1	
0.4	CCCCc1nc2ccccc2n1Cc1ccc(-c2ccccc2C(=O)O)cc1	
0.18	CCCCc1nc2ccc(NC(C)=O)cc2n1Cc1ccc(-c2ccccc2C(=O)O)cc1	
0.24	CCCc1nc2ccc(-c3nc4ccccc4o3)cc2n1Cc1ccc(-c2ccccc2-c2nn[nH]n2)cc1	
0.003	CCCCc1nc2ccc(N3CCCCS3(=O)=O)cc2n1Cc1ccc(-c2ccccc2-c2nnn[nH]2)cc1	inhibition in vivo at 0.3 mg/kg [4]: 60%
0.8	CCCCc1nc2cc(NC(=O)NC3CCCCC3)ccc2n1Cc1ccc(-c2ccccc2C(=O)O)cc1	
29.3	CCCCc1nc2c(NC(=O)NC3CCCCC3)cccc2n1Cc1ccc(-c2ccccc2C(=O)O)cc1	
0.158	CCCc1nc2c(C)cc(CN(C)C)cc2n1Cc1ccc(-c2ccccc2C(=O)O)cc1	
0.46	CCCCc1nc2cc(NC(C)=O)ccc2n1Cc1ccc(-c2ccccc2C(=O)O)cc1	

IC50 [1] [µM]	SMILES	further results
0.008	CCCCc1nc2ccc(NC(=O)N(C)C)cc2n1Cc1ccc(-c2ccccc2-c2nn[nH]n2)cc1	
0.82	CCCCc1nc2cc(N)ccc2n1Cc1ccc(-c2ccccc2C(=O)O)cc1	
0.026	CCCCc1nc2ccc(N(C)C(=O)NC3CCCCC3)cc2n1Cc1ccc(-c2ccccc2C(=O)O)cc1	
1.8	CCCCc1nc2cccc(NC(C)=O)c2n1Cc1ccc(-c2ccccc2C(=O)O)cc1	
5.7	CCCCc1nc2c(NC(C)=O)cccc2n1Cc1ccc(-c2ccccc2C(=O)O)cc1	
0.54	CCCCc1nc2ccc(N)cc2n1Cc1ccc(-c2ccccc2C(=O)O)cc1	
0.16	CCCCc1nc2cccc(NC(=O)NC3CCCCC3)c2n1Cc1ccc(-c2ccccc2C(=O)O)cc1	
0.024	CCCCc1nc2ccc(NC(=O)N(C)C)cc2n1Cc1ccc(-c2ccccc2C(=O)O)cc1	
0.85	CCCCc1nc2ccc(C)cc2n1Cc1ccc(-c2ccccc2C(=O)O)cc1	
0.35	CCCCc1nc(Cl)c(CO)n1Cc1ccc(-c2ccccc2C(=O)O)cc1	
0.011	CCCc1nc2ccc(-c3ccccn3)cc2n1Cc1ccc(-c2ccccc2-c2nnn[nH]2)cc1	
1.7	CCCCc1nc2c(N)cccc2n1Cc1ccc(-c2ccccc2C(=O)O)cc1	
1.2	CCCCc1nc2cc(C)ccc2n1Cc1ccc(-c2ccccc2C(=O)O)cc1	
0.005	CCCc1nc2c(C)cc(-c3ccccn3)cc2n1Cc1ccc(-c2ccccc2-c2nnn[nH]2)cc1	
0.004	CCCCc1nc2ccc(N3CCCCC3=O)cc2n1Cc1ccc(-c2ccccc2-c2nnn[nH]2)cc1	inhibition in vivo at 0.3 mg/kg [4]: 60%
0.16	CCCCc1nc2ccc(N3CCCCC3)cc2n1Cc1ccc(-c2ccccc2C(=O)O)cc1	
0.01	CCCCc1nc2ccc(N(C)C(=O)NC3CCCCC3)cc2n1Cc1ccc(-c2ccccc2-c2nn[nH]n2)cc1	
0.026	CCCCc1nc2ccc(NC(=O)NC3CCCCC3)cc2n1Cc1ccc(-c2ccccc2C(=O)O)cc1	
0.034	CCCCc1nc2ccc(N3CCCCS3(=O)=O)cc2n1Cc1ccc(-c2ccccc2C(=O)O)cc1	
